From ChEMBL document CHEMBL4043192, “The discovery of IDX21437: Design, synthesis and antiviral evaluation of 2'-α-chloro-2'-β-C-methyl branched uridine pronucleotides as potent liver-targeted HCV polymerase inhibitors” (Bioorg Med Chem Lett, 2017)

What was measured:
[1] = Selectivity index, ratio of CC50 for human Huh-7 cells to EC50 for HCV genotype 1b Con1 expressing NS3 protease
In short: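 Selectivity index = CC50/EC50. EC50 from a luciferase-read Con1 subgenomic replicon assay in Huh-7 (GS4.1) cells.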

Hepatitis C virus = test: Antiviral activity against HCV genotype 1b Con1 expressing NS3 protease infected in human Huh-7 cells assessed as reduction in viral RNA replication after 72 hrs by luciferase reporter gene assay; assay type: functional, cell-based, Hepacivirus hominis; details: genotype 1b Con1, Huh-7, 72 h
Liver = test: Dose normalized AUC (0 to 24 hrs) in mouse liver assessed as 2'-C-MeUTP level at 10 mg/kg, po administered as single dose; assay type: ADME, organism-based; details: in vivo
In short: (§1)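 Mice given a single oral 10 mg/kg dose. Triphosphate measured in liver and parent nucleoside in plasma. AUC expressed as dose-normalized AUC (AUC per mg/kg).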

Plasma = test: Dose normalized AUC (0 to 24 hrs) in mouse plasma assessed as 2'-C-MeU level at 10 mg/kg, po administered as single dose; assay type: ADME, organism-based; details: in vivo; in short: as §1
[2] = Cytotoxicity against human HuH7 cells assessed as reduction in cell viability; assay type: cell-based, Huh-7
[3] = Inhibition of wild-type HCV genotype 1b NS5B RNA dependent RNA polymerase; parameters: species or system Hepatitis C virus subtype 1b
In short: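 Biochemical assay using wild-type genotype 1b HCV NS5B polymerase. IC50 was derived from percent inhibition versus concentration data.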

| IC50 [3] | Compound | Ratio CC50/EC50 [1] | EC50 (Hepatitis C virus) | AUC/dose (Liver) | AUC/dose (Plasma) | CC50 [2] |
| --- | --- | --- | --- | --- | --- | --- |
|  | CCOC(=O)NCC(C)(C)C(=O)SCCO[P@](=O)(NCc1ccccc1)OC[C@H]1O[C@@H](n2ccc(=O)[nH]c2=O)[C@](C)(Cl)[C@@H]1O | >79 | 1270 nM |  |  |  |
|  | CCOC(=O)[C@@H](CC(C)C)N[P@](=O)(OC[C@H]1O[C@@H](n2ccc(=O)[nH]c2=O)[C@](C)(Cl)[C@@H]1O)Oc1ccccc1 | >1 | > 100000 nM |  |  |  |
|  | C[C@H](N[P@@](=O)(OC[C@H]1O[C@@H](n2ccc(=O)[nH]c2=O)[C@](C)(Cl)[C@@H]1O)Oc1ccccc1)C(=O)OCc1ccccc1 | >541 | 185 nM | 1200 pmol·h/g | 1900 pmol·h/mL |  |
|  | CCOC(=O)[C@@H](C)N[P@@](=O)(OC[C@H]1O[C@@H](n2ccc(=O)[nH]c2=O)[C@](C)(Cl)[C@@H]1O)Oc1ccccc1 | >12 | 8140 nM |  |  |  |
|  | C[C@@]1(F)[C@H](O)[C@@H](CO)O[C@H]1n1ccc(=O)[nH]c1=O |  | 50000 nM |  |  | > 100000 nM |
|  | CCCCOC(=O)[C@@H](C)N[P@](=O)(OC[C@H]1O[C@@H](n2ccc(=O)[nH]c2=O)[C@](C)(Cl)[C@@H]1O)Oc1ccccc1 | >189 | 528 nM | 7200 pmol·h/g | 1700 pmol·h/mL |  |
|  | CC(C)(CO)C(=O)SCCO[P@@]1(=O)OC[C@H]2O[C@@H](n3ccc(=O)[nH]c3=O)[C@](C)(Cl)[C@@H]2O1 | >240 | 417 nM | 3600 pmol·h/g | 710 pmol·h/mL |  |
|  | CC(C)OC(=O)[C@H](C)N[P@]1(=O)OC[C@H]2O[C@@H](n3ccc(=O)[nH]c3=O)[C@](C)(Cl)[C@@H]2O1 | >197 | 508 nM | 21 pmol·h/g | 570 pmol·h/mL |  |
|  | CCOC(=O)[C@H](C)N[P@@](=O)(OC[C@H]1O[C@@H](n2ccc(=O)[nH]c2=O)[C@](C)(Cl)[C@@H]1O)Oc1ccccc1 | >118 | 845 nM | 840 pmol·h/g | 1100 pmol·h/mL |  |
|  | CCOC(=O)[C@@H](CC(C)C)N[P@@](=O)(OC[C@H]1O[C@@H](n2ccc(=O)[nH]c2=O)[C@](C)(Cl)[C@@H]1O)Oc1ccccc1 | >3 | 37400 nM |  |  |  |
|  | CC(C)OC(=O)[C@@H](N[P@](=O)(OC[C@H]1O[C@@H](n2ccc(=O)[nH]c2=O)[C@](C)(Cl)[C@@H]1O)Oc1ccccc1)C(C)C | >1 | > 100000 nM |  |  |  |
|  | CC(C)C[C@H](N[P@](=O)(OC[C@H]1O[C@@H](n2ccc(=O)[nH]c2=O)[C@](C)(Cl)[C@@H]1O)Oc1ccccc1)C(=O)OC(C)C | >90 | 1110 nM |  |  |  |
|  | CCOC(=O)NCC(C)(C)C(=O)SCCOP1(=O)OC[C@H]2O[C@@H](n3ccc(=O)[nH]c3=O)[C@](C)(Cl)[C@@H]2O1 (single isomer, unassigned; 27b) | >1370 | 73 nM | 3300 pmol·h/g |  |  |
|  | CCOC(=O)NCC(C)(C)C(=O)SCCOP1(=O)OC[C@H]2O[C@@H](n3ccc(=O)[nH]c3=O)[C@](C)(Cl)[C@@H]2O1 (single isomer, unassigned; 27a) | >285 | 351 nM |  |  |  |
|  | C[C@@H](N[P@](=O)(OC[C@H]1O[C@@H](n2ccc(=O)[nH]c2=O)[C@](C)(Cl)[C@@H]1O)Oc1ccccc1)C(=O)OCc1ccccc1 | >122 | 819 nM | 6900 pmol·h/g | 1700 pmol·h/mL |  |
|  | CC(C)C[C@H](N[P@@](=O)(OC[C@H]1O[C@@H](n2ccc(=O)[nH]c2=O)[C@](C)(Cl)[C@@H]1O)Oc1ccccc1)C(=O)OC(C)C | >8 | 12600 nM |  |  |  |
|  | CCCCOC(=O)[C@@H](C)N[P@@](=O)(OC[C@H]1O[C@@H](n2ccc(=O)[nH]c2=O)[C@](C)(Cl)[C@@H]1O)Oc1ccccc1 | >46 | 2180 nM | 8400 pmol·h/g | 1700 pmol·h/mL |  |
|  | CC(C)(CO)C(=O)SCCOP1(=O)OC[C@H]2O[C@@H](n3ccc(=O)[nH]c3=O)[C@](C)(Cl)[C@@H]2O1 (single isomer, unassigned) | >403 | 248 nM | 5000 pmol·h/g | 1300 pmol·h/mL |  |
|  | CC(C)OC(=O)[C@@H](C)N[P@]1(=O)OC[C@H]2O[C@@H](n3ccc(=O)[nH]c3=O)[C@](C)(Cl)[C@@H]2O1 | >2 | 42300 nM | 7500 pmol·h/g | 910 pmol·h/mL |  |
|  | CC(C)OC(=O)[C@@H](C)N[P@@]1(=O)OC[C@H]2O[C@@H](n3ccc(=O)[nH]c3=O)[C@](C)(Cl)[C@@H]2O1 | >3 | 31800 nM | 2400 pmol·h/g | 770 pmol·h/mL |  |

| IC50 [3] | Compound | Ratio CC50/EC50 [1] | EC50 (Hepatitis C virus) | AUC/dose (Liver) | AUC/dose (Plasma) | CC50 [2] |
| --- | --- | --- | --- | --- | --- | --- |
|  | CC(C)(CO)C(=O)SCCO[P@@](=O)(NCc1ccccc1)OC[C@H]1O[C@@H](n2ccc(=O)[nH]c2=O)[C@](C)(Cl)[C@@H]1O | >25 | 3990 nM | 150 pmol·h/g | 930 pmol·h/mL |  |
|  | CC(C)OC(=O)[C@@H](C)NP(=O)(N[C@H](C)C(=O)OC(C)C)OC[C@H]1O[C@@H](n2ccc(=O)[nH]c2=O)[C@](C)(Cl)[C@@H]1O | >1 | > 100000 nM | 490 pmol·h/g | 210 pmol·h/mL |  |
|  | C[C@@H](N[P@@](=O)(OC[C@H]1O[C@@H](n2ccc(=O)[nH]c2=O)[C@](C)(Cl)[C@@H]1O)Oc1ccccc1)C(=O)OCc1ccccc1 | >23 | 4280 nM | 5600 pmol·h/g | 1400 pmol·h/mL |  |
| 81 nM | C[C@@]1(O)[C@H](O)[C@@H](COP(=O)(O)OP(=O)(O)OP(=O)(O)O)O[C@H]1n1ccc(=O)[nH]c1=O |  |  |  |  |  |
|  | CC(C)(CO)C(=O)SCCO[P@](=O)(NCc1ccccc1)OC[C@H]1O[C@@H](n2ccc(=O)[nH]c2=O)[C@](C)(Cl)[C@@H]1O | >28 | 3610 nM | 96 pmol·h/g | 590 pmol·h/mL |  |
|  | CC(C)OC(=O)[C@@H](N[P@@](=O)(OC[C@H]1O[C@@H](n2ccc(=O)[nH]c2=O)[C@](C)(Cl)[C@@H]1O)Oc1ccccc1)C(C)C | >1 | > 100000 nM |  |  |  |
|  | CC(C)OC(=O)[C@@H](C)N[P@](=O)(OC[C@H]1O[C@@H](n2ccc(=O)[nH]c2=O)[C@](C)(Cl)[C@@H]1O)Oc1ccccc1 | >10 | 9600 nM | 3750 pmol·h/g | 1050 pmol·h/mL |  |
|  | CC(C)OC(=O)[C@H](C)N[P@@](=O)(OC[C@H]1O[C@@H](n2ccc(=O)[nH]c2=O)[C@](C)(F)[C@@H]1O)Oc1ccccc1 | >48 | 2080 nM | 310 pmol·h/g | 320 pmol·h/mL |  |
|  | CCOC(=O)[C@H](CC(C)C)N[P@@](=O)(OC[C@H]1O[C@@H](n2ccc(=O)[nH]c2=O)[C@](C)(Cl)[C@@H]1O)Oc1ccccc1 | >40 | 2490 nM | 220 pmol·h/g | 940 pmol·h/mL |  |
|  | CC(C)OC(=O)[C@H](C)NP(=O)(N[C@@H](C)C(=O)OC(C)C)OC[C@H]1O[C@@H](n2ccc(=O)[nH]c2=O)[C@](C)(Cl)[C@@H]1O | >8 | 12000 nM |  |  |  |
|  | CC(C)OC(=O)[C@H](C)N[P@](=O)(OC[C@H]1O[C@@H](n2ccc(=O)[nH]c2=O)[C@](C)(Cl)[C@@H]1O)Oc1ccccc1 | >633 | 158 nM | 560 pmol·h/g | 1300 pmol·h/mL |  |
|  | CCOC(=O)[C@H](CC(C)C)N[P@](=O)(OC[C@H]1O[C@@H](n2ccc(=O)[nH]c2=O)[C@](C)(Cl)[C@@H]1O)Oc1ccccc1 | >344 | 291 nM | 270 pmol·h/g | 2100 pmol·h/mL |  |
|  | CC(C)OC(=O)[C@H](C)N[P@@]1(=O)OC[C@H]2O[C@@H](n3ccc(=O)[nH]c3=O)[C@](C)(Cl)[C@@H]2O1 | >25 | 4020 nM | 520 pmol·h/g | 1100 pmol·h/mL |  |
|  | CCOC(=O)[C@H](C)N[P@](=O)(OC[C@H]1O[C@@H](n2ccc(=O)[nH]c2=O)[C@](C)(Cl)[C@@H]1O)Oc1ccccc1 | >389 | 257 nM | 400 pmol·h/g | 1100 pmol·h/mL |  |
|  | CCOC(=O)[C@@H](C)N[P@](=O)(OC[C@H]1O[C@@H](n2ccc(=O)[nH]c2=O)[C@](C)(Cl)[C@@H]1O)Oc1ccccc1 | >39 | 2550 nM |  |  |  |
|  | CCOC(=O)NCC(C)(C)C(=O)SCCO[P@@](=O)(NCc1ccccc1)OC[C@H]1O[C@@H](n2ccc(=O)[nH]c2=O)[C@](C)(Cl)[C@@H]1O | >86 | 1160 nM |  |  |  |
|  | CC(C)OC(=O)[C@H](C)N[P@@](=O)(OC[C@H]1O[C@@H](n2ccc(=O)[nH]c2=O)[C@](C)(Cl)[C@@H]1O)Oc1ccccc1 | >105 | 953 nM | 840 pmol·h/g | 970 pmol·h/mL |  |
|  | CC(C)(CO)C(=O)SCCOP(=O)(NCc1ccccc1)OC[C@H]1O[C@@H](n2cnc3c(=O)[nH]c(N)nc32)[C@](C)(O)[C@@H]1O (stereo partly specified) | >370 | 203 nM | 275 pmol·h/g | 45 pmol·h/mL |  |
|  | C[C@H](N[P@](=O)(OC[C@H]1O[C@@H](n2ccc(=O)[nH]c2=O)[C@](C)(Cl)[C@@H]1O)Oc1ccccc1)C(=O)OCc1ccccc1 | >1408 | 71 nM | 850 pmol·h/g | 2500 pmol·h/mL |  |
